APP 5'UTR act = APP 5'UTR luciferase reporter activation. SH-SY5Y APP 5'UTR luciferase reporter, luminescence; zero percent = DMSO vehicle wells. activation, % at 2 µM. 1% of 190,000 active;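 active means activation above a set limit, based on mean plus 3 SD of controls, cut at about 140% in these data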
STAT3 blocker = inhibitors of IL-6 induced STAT3 signaling. inhibition, % at 5.5 µM. U3A cells, IL-6 STAT3-luciferase reporter, luminescence; host cell line lacks STAT1. 0.89% of 190,000 active. AID 862;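 active means inhibition above the mean inhibition across all screened compounds plus 3 SD, cut at about 44% in these data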;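 further: 0% = DMSO only wells and 100% = 100 µM nifuroxazide control wells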
STAT1 act = activators of IFN-gamma induced STAT1 signaling | NIH 3T3 STAT1-luciferase reporter, luminescence; 100% = IFN-gamma alone, no compound | activation (% of control), % at 5.5 µM | 2.6% of 200,000 active | AID 932;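 active means activation above the screen-wide mean activation plus 3 SD, cut at about 130% in these data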;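 further: raw ratio to IFN-gamma control signal so 100% means no change and 0% no light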
STAT3 act = activators of IL-6 induced STAT3 signaling; U3A cells, IL-6 STAT3-luciferase reporter, luminescence; 100% = signal with IL-6 EC80 alone; activation (% of control), % at 5.6 µM; 0.91% of 190,000 active;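 active means activation above the screen-wide mean of compound activation plus 3 SD, cut at about 130% in these data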;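 further: 0% = background luminescence of wells with medium and substrate only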
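Assay system – human STAT1-deficient U3A cells with stable STAT3-luciferase reporter · Also added – IL-6 (33 ng/mL) · Schedule – compound 1 h, then IL-6 6 h at 37 °C · Technique – reporter luminescence signal · Evaluation – % activation versus median of IL-6-stimulated wells · Benchmarks – IL-6-only wells as 100% reference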
NF-kB expr up = compounds increasing NF-kB expression in human neuronal cells; NF-kB reporter expression; active compounds read high; fold change at 12.5 µM; 1.6% of 190,000 active; AID 1239; in the data active means fold change above about 3.3
STAT1 blocker = inhibitors of IFN-gamma induced STAT1 signaling; NIH 3T3 STAT1-luciferase reporter, luminescence; inhibition, % at 5.5 µM; 0.35% of 200,000 active;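 active means inhibition above a set limit, the mean inhibition across all tested compounds plus 3 SD, cut at about 34% in these data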;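 further: 0% = IFN-gamma with DMSO and 100% = IFN-gamma with 300 µM nifuroxazide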
* hit, by the source's call; x = no result shown. In the library only some 4.9% were active in any assay of this set; here they are far more common.

SMILES	APP 5'UTR act	STAT3 blocker	STAT1 act	STAT3 act	NF-kB expr up	STAT1 blocker
O=C1c2ccccc2C(=O)N1Cc1ccco1	10.9	1.2	97.4	101.8	1.21	0.5
CCCOc1ccc(CN(CCO)CCO)cc1[N+](=O)[O-]	-18.6	-38.3	111.5	133.0*	0.95	-13.0
O=[N+]([O-])c1ccc(S(=O)(=O)N2CCN=C2SCc2cccnc2)cc1	5.2	-4.9	98.7	105.4	1.26	0.3
O=[N+]([O-])c1ccc(-c2cc(-c3ccc(Cl)cc3)n[nH]2)cc1	9.4	26.3	137.8*	83.4	1.7	-43.5
Cc1ccc(N2CC(C(=O)O)CC2=O)cc1 (centres undefined)	2.6	-0.8	103.6	101.2	1.4	-3.1
COc1ccc2c(c1)c(=O)oc1cc(O)ccc12	1.4	x	111.2	x	1.18	-13.6
S=C(c1ccc(-c2cccc(Cl)c2)o1)N1CCOCC1	140.9*	-7.4	115.1	109.9	5.7*	-14.6
Cc1ccc(Nc2c([N+](=O)[O-])c(=O)oc3ccccc23)cc1	8.1	5.1	89.4	97.5	1.4	9.9
CCOC(=O)N1CCN(C(=O)COC(=O)c2cc(Cl)c(O)c(Cl)c2)CC1	1.0	4.3	81.3	99.5	1.34	18.6
COc1ccc(-c2nc3nc(C)cc(C)n3n2)cc1	x	-9.9	128.6*	111.0	1.46	-28.8
Cc1cc(Cl)ccc1OCCCC(=O)NO	19.1	24.4	88.0	83.2	3.87*	14.1
CCN1CCN(C(=O)Nc2ccccc2OC)CC1	-4.9	9.3	102.1	93.2	0.98	-2.2
CNc1nc(CC(C)=O)ns1	-0.6	4.9	90.5	98.0	1.36	10.3
Brc1cc2c(cc1/C=N/Nc1nc(N3CCOCC3)nc(N3CCOCC3)n1)OCO2	-7.4	-18.1	100.9	118.8	0.77	-1.0
Cc1ccc(OC(=O)CCC(=O)N2CCc3ccccc32)cc1	1.2	-31.3	93.8	131.0	1.22	6.8
CN(C)c1ccc([C@@H]2[C@@H]([N+](=O)[O-])[C@H]3C=Cc4ccccc4N3[C@H]2C(=O)c2ccc(Cl)cc2)cc1	44.2	-55.0	87.6	144.6*	0.45	13.6
O=C(Nc1ccc(-c2cn3ccccc3n2)cc1)c1cccs1	136.3*	20.1	134.0*	86.5	2.25	-36.9
Cc1nn2cc(-c3ccc(Cl)cc3)cnc2c1Cl	155.1*	8.7	140.2*	94.1	3.43*	-44.6
CCc1ccc(NC(=O)C(=O)NCC2CCCO2)cc1 (centres undefined)	114.4	10.7	130.9*	92.9	2.45	-33.9
O=C1/C(=C\c2ccccc2)CCc2c1[nH]c1ccccc21	161.8*	5.1	141.4*	104.5	4.67*	-46.0
Cc1cccc(NC(=O)CCC(=O)N/N=C/c2ccco2)c1	-6.8	1.6	106.2	98.9	0.95	-7.0
CCc1nc(Nc2ccncc2)c2oc3ccccc3c2n1	27.1	9.8	86.1	96.8	3.59*	15.2
Fc1c(F)c(C(F)(F)F)c(F)c(F)c1N/N=C\c1cccs1	3.7	-9.1	96.2	111.8	1.04	4.1
Cc1cc(C(=O)CSc2cccc[n+]2[O-])c(C)n1-c1ccccc1	148.9*	42.5	89.7	68.3	3.81*	11.4
COc1ccccc1CN=C1Nc2ccccc2CS1	50.3	26.4	126.4	83.6	2.47	-27.8
SMILES	APP 5'UTR act	STAT3 blocker	STAT1 act	STAT3 act	NF-kB expr up	STAT1 blocker
COC(=O)c1ccc(-c2ncc[nH]2)cc1	19.6	16.1	102.6	91.2	1.35	-5.0
Clc1ccc(C2=NN=C3COc4ccccc4N3C2)cc1	18.8	-3.0	99.8	102.6	1.44	0.3
O=C(Nc1ccc(F)cc1)c1nsc(Cl)c1Cl	127.2	-31.9	137.5*	130.2	5.02*	-46.8
c1ccc(COc2ccc(-c3csnn3)cc2)cc1	24.1	-7.0	135.7*	115.0	3.18	-39.7
CCn1cnc2cc(NCc3ccncc3)ccc21	7.0	2.7	106.9	98.9	0.96	-1.8
CCCSc1nn2c(=O)c3ccccc3nc2s1	82.0	20.2	126.7	82.3	3.02	-29.1
CCn1c(C)nc2cc(C(=O)N/N=C/c3ccccc3C)ccc21	95.6	17.9	143.2*	86.4	3.91*	-45.2
CCN(CC)C(=O)COc1ccc(-c2ccccc2)cc1	33.1	10.2	131.9*	93.4	2.03	-34.8
O=C(O)c1ccc(NC(=O)c2cn(-c3ccccc3)nc2-c2ccc(F)cc2)cc1	10.9	-13.1	135.1*	115.5	1.63	-40.8
CC(=O)Nc1ccc(NC(=O)[C@@H]2CCCN2S(=O)(=O)c2ccc3c(c2)OCCO3)cc1	-4.5	-3.5	97.4	104.0	1.36	1.3
CC(C)CNC(=O)c1cccc(NC(=O)CCc2ccccc2)c1	11.7	-0.1	95.5	103.9	0.74	3.4
CCOc1ccccc1CNC(=O)c1ccc(Sc2ccc(Cl)cc2)c(NC(C)=O)c1	5.0	-11.3	103.4	109.5	0.76	-3.8
Cc1ccc(/C=C/C(=O)c2ccc(C)cc2)cc1	33.5	7.8	112.1	96.1	1.6	-15.4
Cn1ccnc1SCC(=O)c1ccc2ccccc2c1	163.5*	-1.2	146.0*	100.8	3.04	-49.0
Cc1ccccc1Oc1nc2ccccn2c(=O)c1/C=C(\C#N)C(=O)Nc1c(C)n(C)n(-c2ccccc2)c1=O	2.4	-2.9	105.9	105.3	4.56*	-6.5
Cc1ccc(/C=N/Nc2ncc(Cl)cc2Cl)s1	6.1	20.6	125.0	88.2	1.89	-27.2
COc1cccc(C(=O)NCC(=O)OCC(=O)c2ccccc2)c1	2.6	-10.3	150.4*	111.1	1.11	-57.4
Cc1nn(C)cc1C(C(=O)NC1CCCCC1)N(CCc1ccccc1)C(=O)c1cnccn1 (centres undefined)	-0.8	2.0	94.3	101.2	1.1	4.1
CC(=O)c1c(C)[nH]c(C(=O)OCCOc2ccccc2)c1C	212.0*	84.4*	53.1	31.1	2.54	50.1*
C/C(=N\NC(=O)c1ccc(Br)cc1)c1cccc(NC(=O)c2cccnc2)c1	15.4	7.3	110.5	103.0	0.96	-13.3
Cc1ccc(-c2nnc(-c3ccccc3)o2)cc1	132.6	20.0	127.9	84.4	7.87*	-30.2
COc1ccc(-n2ncc3c(Nc4cccc(C)c4)ncnc32)cc1	98.0	9.1	118.0	97.6	1.72	-18.6
CCOC(=O)C1(CCc2ccccc2)CCN(C(=O)CCn2cncn2)CC1	41.4	-5.1	139.4*	109.1	x	-46.1
COc1ccccc1-n1nc(C(=O)O)c2ccccc2c1=O	13.6	5.6	99.9	98.9	1.4	-1.7
Cn1c(-c2sc(=S)n(-c3ccccc3)c2N)nc2ccccc21	-2.2	-38.3	102.7	133.4*	1.49	-3.0
COc1cc(NC(=O)c2c(F)cccc2F)c(Cl)cc1Cl	-7.9	17.7	112.9	87.3	1.32	-14.6

Assay outcomes as filed in PubChem.
